Screening data: PubChem BioAssay, The Scripps Research Institute Molecular Screening Center
Shown are actives, neighbours in structure and some others; about 1.8% of the full set was active somewhere.
NPY1 pot ag – potentiates or activates human NPY-Y1 receptor | P25929 | NPY-Y1 expressing cells, potentiator/agonist activation | activation, % at 3.6 µM | hit rate 0.37% among 220,000; in the data active = activation above about 33%, passing the limit was not always enough;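 also: cells stimulated with NPY at EC10 then isoproterenol at EC100; 0% = low agonist plus stimulus and 100% = saturating agonist plus stimulus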
Target sequence (P25929 whole entry, looked up): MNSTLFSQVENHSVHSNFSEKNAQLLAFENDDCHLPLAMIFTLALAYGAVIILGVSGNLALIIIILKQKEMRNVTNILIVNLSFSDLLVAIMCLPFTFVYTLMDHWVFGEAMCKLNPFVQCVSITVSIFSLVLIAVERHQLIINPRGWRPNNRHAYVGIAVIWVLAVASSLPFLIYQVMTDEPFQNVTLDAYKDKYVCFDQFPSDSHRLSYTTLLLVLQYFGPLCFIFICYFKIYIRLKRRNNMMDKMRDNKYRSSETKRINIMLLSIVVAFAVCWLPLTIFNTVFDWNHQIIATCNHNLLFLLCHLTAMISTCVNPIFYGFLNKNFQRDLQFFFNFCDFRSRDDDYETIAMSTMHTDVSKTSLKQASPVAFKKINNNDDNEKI
NPY-Y2 PAM-ag – human NPY-Y2 potentiation or agonism, primary screen; cells expressing NPY-Y2, potentiator/agonist read-out; P49146; hit rate 0.45% among 220,000; activation, % at 3.6 µM; in the data active = activation above about 27%;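 also: cells stimulated with NPY near EC25 plus isoproterenol at EC100; 0% = vehicle plus submaximal agonist and 100% = vehicle plus saturating agonist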
NPY-Y1 antag – antagonists of human neuropeptide Y receptor Y1; P25929; HEK293-CNG Y1 cells, membrane potential fluorescence; NPY at EC95, then isoproterenol; inhibition, % at 3.6 µM; hit rate 1% among 200,000; AID 1040;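 active = inhibition above the campaign mean inhibition of all tested compounds plus 3 SD, cut at about 20% in these data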;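 also: 0% = DMSO wells given NPY plus isoproterenol and 100% = isoproterenol alone without NPY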
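Assay system: HEK293 cells with Y1 receptor plus CNG channel | Probe or stimulus: NPY (25 nM), isoproterenol (1 µM), Ro 20-1724 (25 µM) | Timing: Compound incubation 1 h at room temperature, readout 45 min post-stimulation | Measured by: Membrane-potential fluorescent dye readout | Benchmarks: High control isoproterenol alone, low control NPY with isoproterenol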
NPY Y2 blocker – blocks the human neuropeptide Y Y2 receptor; NPY-Y2 expressing cells, antagonist mode; inhibition, % at 2.7 µM; P49146; hit rate 0.99% among 140,000; in the data active = inhibition above about 17%;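 also: 0% = vehicle with agonist challenge and 100% = reference antagonist with challenge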
NPY-Y1 pot conf – confirmation of human NPY-Y1 receptor potentiators or agonists; cell-based NPY-Y1 potentiator/agonist assay; shares compounds with NPY1 pot ag; hit rate 20% among 280; activation, % at 3.6 µM; AID 1546; in the data active = activation above about 45%;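 also: cells challenged with NPY at its EC10 plus isoproterenol stimulus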
NPY-Y2 counter – NPY-Y2 potentiation or agonism as NPY-Y1 counter-screen; HEK293-CNG cells, membrane-potential fluorescence (FLIPR), 1536-well; hit rate 20% among 280; shares compounds with NPY1 pot ag; activation, % at 3.6 µM; AID 1649; in the data active = activation above about 33%
NPY-Y1 agonist – human NPY-Y1 agonism as potentiator counter-screen; shares compounds with NPY1 pot ag; HEK293 Y1-CNGC, membrane potential fluorescence, agonist mode; activation, % at 3.6 µM; hit rate 50% among 280; AID 1697;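 active = percent activation above the mean of DMSO-only control wells plus 3 SD of those wells, cut at about 18% in these data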;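 also: cells challenged with isoproterenol plus Ro 20-1724 with no NPY in test wells; Y1 agonism lowers isoproterenol-driven cAMP and reduces probe fluorescence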
NPY-Y2 agonist – counter-screen for NPY-Y1 potentiators or agonists: agonists of NPY-Y2 | shares compounds with NPY1 pot ag | HEK293 Y2-CNGC, membrane potential fluorescence, agonist mode | activation, % at 3.6 µM | hit rate 67% among 280 | AID 1698;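 active = activation above the solvent-only control wells' mean plus 3 SD, cut at about 11% in these data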;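 also: 0% = DMSO with isoproterenol and 100% = 40 nM NPY maximal response; agonism lowers cAMP so well fluorescence drops in active wells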
CNGC counter – CNG channel inhibition, counter-screen for NPY-Y1 potentiators; inhibition, % at 3.6 µM; HEK293-CNG parental, isoproterenol cAMP, membrane potential fluorescence; shares compounds with NPY1 pot ag; hit rate 42% among 280;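 active = inhibition above the mean of stimulated solvent-only control wells plus 3 SD, cut at about 22% in these data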;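 also: 0% = isoproterenol-stimulated DMSO wells and 100% = unstimulated DMSO wells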
* = called active by the depositor; x = not tested or not shown.

SMILES	NPY1 pot ag	NPY-Y2 PAM-ag	NPY-Y1 antag	NPY Y2 blocker	NPY-Y1 pot conf	NPY-Y2 counter	NPY-Y1 agonist	NPY-Y2 agonist	CNGC counter
Cc1nc(-c2ccc(S(=O)(=O)Oc3ccccc3Cl)s2)cs1	0	-18	x	x	x	x	x	x	x
CCCCN1C(=O)c2ccc(C(=O)NCCN3C(=O)S/C(=C\c4cccnc4)C3=O)cc2C1=O	2	9	-4	-1	x	x	x	x	x
Cc1ccc(CCNC(=O)CN(C)S(=O)(=O)c2ccc3c(c2)n(C)c(=O)c(=O)n3C)cc1	-15	-11	x	x	x	x	x	x	x
CCNc1nc(NC(C)C)nc(SCCOC(=O)c2ccccc2)n1	-12	-10	-3	2	x	x	x	x	x
Cc1ccc(NC(=S)NCc2ccco2)c(C)c1	-7	-7	x	x	x	x	x	x	x
O=C(CC1NCCc2ccccc21)Nc1ccc(Cl)cc1 (stereo not given)	56*	-12	1	x	-8	-5	-17	-10	-2
Cc1cccc(C)c1NC(=O)COC(=O)CCC(=O)c1cccs1	-9	5	1	x	x	x	x	x	x
CC(=O)NC12CC3CC(C1)CC(C(=O)OCC(=O)Nc1ncc(Cl)c(C)c1Cl)(C3)C2	45*	8	-1	1	3	-1	-5	3	-5
O=C(CN1c2ccccc2Sc2ccccc21)NNC(=S)Nc1ccc(Cl)cc1Cl	68*	31	-16	-5	38	37*	16	46*	27*
N#CC1=C(N)OC2=C(C(=O)CC(c3ccco3)C2)C1c1ccc(OCc2c(F)cccc2Cl)cc1 (stereo not given)	63*	-27	1	3	-2	-10	-3	-10	-3
Cc1ncc(N=Nc2ccccc2Cl)c(-c2ccccc2)n1	-26	14	7	1	x	x	x	x	x
COc1ccc(CCN(C(=O)c2cccc(F)c2)C2CC(=O)N(c3ccc(OC)cc3)C2=O)cc1 (stereo not given)	-7	10	-2	2	x	x	x	x	x
CC(=O)c1sc(Nc2nc3ccc(F)cc3s2)nc1C	45*	17	-20	-5	28	15	16	20*	19
N#C/C(=C\c1ccc(O)c([N+](=O)[O-])c1)c1nc2ccccc2s1	39*	7	-7	x	15	12	9	4	16
CC(=O)Nc1cccc(OCC(=O)Nc2sccc2C(N)=O)c1	-3	0	x	x	x	x	x	x	x
CC(C)N=c1scc(-c2cccs2)n1/N=C/c1ccc(O)c(O)c1O	52*	21	-4	-1	51*	39*	53*	26*	21
O=C(NC(c1ccccc1)c1c(O)ccc2ccccc12)c1ccccc1Cl (stereo not given)	-29	-1	9	3	x	x	x	x	x
O=C(c1ccccc1)N1CCN(c2n[nH]c(=O)[nH]c2=O)CC1	45*	9	6	x	0	0	-4	-3	-3
O=C(Nc1ccc(O)cc1C(=O)O)c1cccs1	20	-6	1	x	x	x	x	x	x
Cc1ccc(S(=O)(=O)N(CC(=O)N2CCC(C)CC2)Cc2ccccc2F)cc1	79*	20	3	1	-5	0	-10	-6	1
N#Cc1ccc(NC(=O)Nc2ccc(Cl)cc2)cc1	49*	27	-9	-2	34	33	23*	28*	32*
COC(=O)CSc1ccc(S(=O)(=O)N2CCCCCC2)cc1[N+](=O)[O-]	60*	0	-12	x	121*	100*	108*	104*	99*
Cc1cc(C[n+]2cc(Cl)ccc2N)c2ncccc2c1	9	-21	x	x	x	x	x	x	x
CCNC(=O)c1cc(Br)ccc1Cl	51*	-10	-2	0	6	3	0	8	9
COc1ccccc1NS(=O)(=O)c1cc(N/C(=N\S(=O)(=O)c2ccccc2)c2ccc(F)cc2)ccc1Cl	43*	28	-13	-5	39	26	25*	24*	43*
SMILES	NPY1 pot ag	NPY-Y2 PAM-ag	NPY-Y1 antag	NPY Y2 blocker	NPY-Y1 pot conf	NPY-Y2 counter	NPY-Y1 agonist	NPY-Y2 agonist	CNGC counter
O=C1/C(=C/c2ccccn2)SC(=S)N1c1cccc(O)c1	54*	29	x	x	57*	38*	41*	37*	32*
COc1cc(=O)n(C)c2ccccc12	50*	0	3	2	-7	-4	-7	9	9
CN(C)S(=O)(=O)c1cccc(C(=O)NCc2cccs2)c1	7	0	3	2	x	x	x	x	x
CC(C)(C)NC(=O)C(c1ccc(O)cc1)N(C(=O)Cn1nnc(-c2ccc(F)cc2)n1)c1ccccc1F (stereo not given)	52*	-6	-1	x	14	5	19*	16*	20
Cc1ccc(-n2cc(CNCCc3cscn3)c(-c3ccc(F)cc3)n2)cc1	-22	-28	7	x	x	x	x	x	x
COc1cccc(-c2nnc3sc(-c4ccccc4)nn23)c1	2	0	10	7	x	x	x	x	x
CCCCC1CCC(/C(N)=N/O)CC1 (stereo not given)	-10	-11	1	4	x	x	x	x	x
O=C(Nc1ccccc1Cl)O/N=C/c1ccncc1	-10	4	7	1	x	x	x	x	x
CCOC(=O)CSc1nc(=O)n2ccccc2n1	68*	-20	7	x	2	-3	2	-6	-5
CCCCNC(=O)CCCCCNS(=O)(=O)c1ccc(Br)cc1	1	21	-3	x	x	x	x	x	x
Cc1ccn2c(Nc3ccccc3C)c(-c3ccncc3)nc2c1	41*	30	-4	0	59*	50*	36*	50*	27*
N#Cc1c(-c2ccccc2)c(-c2ccccc2)nn(CC(=O)NNC(=O)Nc2ccc(Cl)c(Cl)c2)c1=O	38*	5	-10	-1	43	28	34*	32*	32*
CCOC(=O)C1=C(CC)Nc2ccccc2N/C1=N\S(=O)(=O)c1ccc2ccccc2c1	5	-8	6	x	x	x	x	x	x
CCOC(=O)N1CCN(C(=O)/C(=C/c2cccs2)NC(=O)c2cccs2)CC1	43*	2	-1	x	3	-1	-6	-5	-6
